Test results published in ChEMBL document CHEMBL1149790, “Synthesis of some novel thiourea derivatives obtained from 5-[(4-aminophenoxy)methyl]-4-alkyl/aryl-2,4-dihydro-3H-1,2,4-triazole-3-thiones and evaluation as antiviral/anti-HIV and anti-tuberculosis agents” (Eur J Med Chem, 2008).
Values after ≈ are worked out from the molar mass of the structure shown.

Columns and labels:
[1] = test system: Respiratory syncytial virus; experiment: Antiviral activity against respiratory syncytial virus in human HeLa cells assessed as inhibition of virus-induced cytopathogenicity; assay type: functional
In short: (§1)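 Confluent cell monolayers (E6SM, HEL, HeLa or Vero, per line) inoculated with 100 CCID50 virus; 1 h adsorption, residual virus removed, then incubated with compound at 400, 200, 100 … µg/ml. Cytopathicity scored once complete in untreated virus controls; MIC = concentration inhibiting virus-induced cytopathicity.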

[2] = Cytotoxicity against human HEL cells assessed as alteration of cell morphology; assay type: cell-based
In short: (§2)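 Uninfected cell cultures exposed to test compounds alongside antiviral assays; minimum cytotoxic concentration (MCC) = concentration causing a microscopically detectable alteration of cell morphology.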

[3] = test system: Human alphaherpesvirus 1; experiment: Antiviral activity against HSV1 KOS in human HEL cells assessed as reduction of virus-induced cytopathogenicity; assay type: functional; conditions: Human alphaherpesvirus 1, KOS; in short: as §1
[4] = test system: Human alphaherpesvirus 2; experiment: Antiviral activity against HSV2 G in human HEL cells assessed as reduction of virus-induced cytopathogenicity; assay type: functional; conditions: Human alphaherpesvirus 2, G; in short: as §1
[5] = test system: Human alphaherpesvirus 1; experiment: Antiviral activity against HSV1 KOS in human E6SM cells assessed as reduction of virus-induced cytopathogenicity; assay type: functional; conditions: Human alphaherpesvirus 1, KOS; in short: as §1
[6] = test system: Mammalian orthoreovirus 1; experiment: Antiviral activity against Reo virus 1 in african green monkey Vero cells assessed as reduction of virus-induced cytopathogenicity; assay type: functional; in short: as §1
[7] = test system: Human respirovirus 3; experiment: Antiviral activity against Parainfluenza 3 virus in african green monkey Vero cells assessed as reduction of virus-induced cytopathogenicity; assay type: functional; in short: as §1
[8] = test system: Human immunodeficiency virus 2; experiment: Antiviral activity against HIV2 ROD in human MT4 cells assessed as protection against virus-induced cytopathogenicity by MTT assay; assay type: functional, organism-based; design: Activity: concentration or dose not given beside the values; conditions: for IC50: Human immunodeficiency virus 2, ROD, MT4
In short: (§3)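 MT-4 cells at 6 × 10⁵ cells/ml infected with HIV-1 IIIB or HIV-2 ROD at 100–300 CCID50; compounds in serial five-fold dilutions, triplicate mock- and virus-infected wells. MTT viability read at 540 and 690 nm after 5 days, median OD of three wells; EC50 = 50% protection from viral cytopathic effect.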

[9] = Cytotoxicity against human MT4 cells by MTT assay; assay type: cell-based
In short: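 Mock-infected MT-4 cells (6 × 10⁵ cells/ml) with serial five-fold compound dilutions in triplicate; MTT reduction read at 540 and 690 nm after 5 days, median OD of three wells; CC50 = concentration reducing OD540 of mock-infected control by 50%.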

[10] = test system: Vesicular stomatitis virus; experiment: Antiviral activity against in Vesicular stomatitis virus in human HEL cells assessed as reduction of virus-induced cytopathogenicity; assay type: functional; in short: as §1
[11] = test system: Human alphaherpesvirus 2; experiment: Antiviral activity against HSV2 G in human E6SM cells assessed as reduction of virus-induced cytopathogenicity; assay type: functional; conditions: Human alphaherpesvirus 2, G; in short: as §1
[12] = test system: Human alphaherpesvirus 1; experiment: Antiviral activity against thymidine kinase deficient and acyclovir resistant HSV1 KOS in human E6SM cells assessed as reduction of virus-induced cytopathogenicity; assay type: functional; conditions: Human alphaherpesvirus 1, KOS; in short: as §1
[13] = test system: Human alphaherpesvirus 1; experiment: Antiviral activity against thymidine kinase deficient and acyclovir resistant HSV1 KOS in human HEL cells assessed as reduction of virus-induced cytopathogenicity; assay type: functional; conditions: Human alphaherpesvirus 1, KOS; in short: as §1
[14] = Cytotoxicity against human HeLa cells; assay type: cell-based; in short: as §2
[15] = test system: Vesicular stomatitis virus; experiment: Antiviral activity against in Vesicular stomatitis virus in human E6SM cells assessed as reduction of virus-induced cytopathogenicity; assay type: functional; in short: as §1
[16] = test system: Coxsackievirus B4; experiment: Antiviral activity against Coxsackie virus B4 in human HeLa cells assessed as inhibition of virus-induced cytopathogenicity; assay type: functional; conditions: Enterovirus B; in short: as §1
[17] = Cytotoxicity against human E6SM cells; assay type: cell-based; conditions: E6SM cells; in short: as §2
[18] = test system: Sindbis virus; experiment: Antiviral activity against Sindbis virus in african green monkey Vero cells assessed as reduction of virus-induced cytopathogenicity; assay type: functional; in short: as §1
[19] = test system: Coxsackievirus B4; experiment: Antiviral activity against Coxsackie virus B4 in african green monkey Vero cells assessed as reduction of virus-induced cytopathogenicity; assay type: functional; conditions: Enterovirus B; in short: as §1
[20] = test system: Punta Toro virus; experiment: Antiviral activity against Punta Toro virus in african green monkey Vero cells assessed as reduction of virus-induced cytopathogenicity; assay type: functional; in short: as §1
[21] = test system: Vesicular stomatitis virus; experiment: Antiviral activity against vesicular stomatitis virus in human HeLa cells assessed as inhibition of virus-induced cytopathogenicity; assay type: functional; in short: as §1
[22] = test system: Human immunodeficiency virus 1; experiment: Antiviral activity against HIV1 3B in human MT4 cells assessed as protection against virus-induced cytopathogenicity by MTT assay; assay type: functional, organism-based; design: Activity: concentration or dose not given beside the values; conditions: for IC50: Human immunodeficiency virus 1, 3B, MT4; in short: as §3
[23] = test system: Vero; experiment: Cytotoxicity against african green monkey Vero cells; assay type: cell-based; conditions: chlorocebus sabaeus; in short: as §2

C=CCNC(=S)Nc1ccc(-c2n[nH]c(=S)n2CCCCCC)cc1
MIC [1]: > 16 µg/mL | MCC [2]: 80 µg/mL | MIC [3]: > 16 µg/mL | MIC [4]: > 16 µg/mL | MIC [5]: > 16 µg/mL | MIC [6]: > 16 µg/mL | MIC [7]: > 16 µg/mL | Activity [8]: 0% | IC50 [8]: > 10.1 µg/mL | CC50 [9]: 10.1 µg/mL (≈ 26.8 µM) | MIC [10]: > 16 µg/mL | MIC [11]: > 16 µg/mL | MIC [12]: > 16 µg/mL | MIC [13]: > 16 µg/mL | MCC [14]: 80 µg/mL | MIC [15]: > 16 µg/mL | MIC [16]: > 16 µg/mL | MCC [17]: 80 µg/mL | MIC [18]: > 16 µg/mL | MIC [19]: > 16 µg/mL | MIC [20]: > 16 µg/mL | MIC [21]: > 16 µg/mL | Activity [22]: 4% | IC50 [22]: > 10.1 µg/mL | Activity [23]: >= 16 ug ml-1

C=CCn1c(-c2ccc(NC(=S)Nc3ccccc3)cc2)n[nH]c1=S
MIC [1]: > 80 µg/mL | MCC [2]: 80 µg/mL | MIC [3]: > 16 µg/mL | MIC [4]: > 16 µg/mL | MIC [5]: > 16 µg/mL | MIC [6]: > 16 µg/mL | MIC [7]: > 16 µg/mL | Activity [8]: 0% | IC50 [8]: > 19.4 µg/mL | CC50 [9]: 19.4 µg/mL (≈ 52.8 µM) | MIC [10]: > 16 µg/mL | MIC [11]: > 16 µg/mL | MIC [12]: > 16 µg/mL | MIC [13]: > 16 µg/mL | MCC [14]: 400 µg/mL | MIC [15]: > 16 µg/mL | MIC [16]: > 80 µg/mL | MCC [17]: 80 µg/mL | MIC [18]: > 16 µg/mL | MIC [19]: > 16 µg/mL | MIC [20]: > 16 µg/mL | MIC [21]: > 80 µg/mL | Activity [22]: 30.5% | IC50 [22]: > 19.4 µg/mL | Activity [23]: 80 µg/mL

S=C(Nc1ccccc1)Nc1ccc(-c2n[nH]c(=S)n2-c2ccccc2)cc1
MIC [1]: > 80 µg/mL | MCC [2]: ≥ 80 µg/mL | MIC [3]: > 80 µg/mL | MIC [4]: > 80 µg/mL | MIC [5]: > 80 µg/mL | MIC [6]: > 16 µg/mL | MIC [7]: > 16 µg/mL | Activity [8]: 0% | IC50 [8]: > 28.6 µg/mL | CC50 [9]: 28.6 µg/mL (≈ 70.8 µM) | MIC [10]: > 80 µg/mL | MIC [11]: > 80 µg/mL | MIC [12]: > 80 µg/mL | MIC [13]: > 80 µg/mL | MCC [14]: 80 µg/mL | MIC [15]: > 80 µg/mL | MIC [16]: > 80 µg/mL | MCC [17]: ≥ 80 µg/mL | MIC [18]: > 16 µg/mL | MIC [19]: > 16 µg/mL | MIC [20]: > 16 µg/mL | MIC [21]: > 80 µg/mL | Activity [22]: 25% | IC50 [22]: > 28.6 µg/mL | Activity [23]: 80 µg/mL

CCCCCCNC(=S)Nc1ccc(-c2n[nH]c(=S)n2C)cc1
MIC [1]: > 16 µg/mL | MCC [2]: 400 µg/mL | MIC [3]: 48 µg/mL (≈ 137 µM) | MIC [4]: 48 µg/mL (≈ 137 µM) | MIC [5]: 48 µg/mL (≈ 137 µM) | MIC [6]: > 16 µg/mL | MIC [7]: > 16 µg/mL | Activity [8]: 0% | IC50 [8]: > 8.82 µg/mL | CC50 [9]: 8.82 µg/mL (≈ 25.2 µM) | MIC [10]: > 80 µg/mL | MIC [11]: 48 µg/mL (≈ 137 µM) | MIC [12]: 48 µg/mL (≈ 137 µM) | MIC [13]: 48 µg/mL (≈ 137 µM) | MCC [14]: 80 µg/mL | MIC [15]: > 80 µg/mL | MIC [16]: > 16 µg/mL | MCC [17]: 400 µg/mL | MIC [18]: > 16 µg/mL | MIC [19]: > 16 µg/mL | MIC [20]: > 16 µg/mL | MIC [21]: > 16 µg/mL | Activity [22]: 8% | IC50 [22]: > 8.82 µg/mL | Activity [23]: 80 µg/mL
